Screens from PubChem BioAssay.
TbMetRS inhib: blocks T. brucei methionyl-tRNA synthetase activity. inhibition, % at 11.9 µM. 360,000 tested, 0.4% active. purified T. brucei MetRS, ATP depletion, Kinase-Glo luminescence;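 active = inhibition above a per-plate cutoff of the control wells' mean inhibition plus 3 SD, cut at about 5.5% in these data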;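 also: 0% = DMSO wells median and 100% = median of wells with control inhibitor compound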
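System: purified T. brucei MetRS enzyme / Detection: Kinase-Glo luciferase luminescence reporting remaining unconsumed ATP / Medium: HEPES buffer with MgCl2, KCl, DTT, spermine, BSA, pyrophosphatase / Replication: singlicate, one well per compound / Evaluation: percent inhibition relative to median high and low control wells / Schedule: 2 h aminoacylation at 25 °C after 15 min preincubation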
AI-2 QS mod: Vibrio harveyi AI-2 quorum sensing modulation | Vibrio harveyi JMH597 AI-2 luminescence/OD600 ratio, 9 h; stronger effect = lower value; strain lacks LuxN and CqsS sensors; 0 = neutral-control median | activity change, % at 7.5 µM | 300,000 tested, 0.4% active | AID 2094; in the data active = activity change below about -75%, passing the limit was not always enough;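 also: luminescence divided by OD600 gain over 9 h not by final OD600 alone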
MsrA inh: inhibitors of bovine MsrA; purified bovine MsrA, absorbance read-out; inhibition, % at 15.5 µM; AID 651718; 360,000 tested, 0.75% active; in the data active = inhibition above about 4.5%;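 also: 0% = vehicle wells with enzyme and 100% = reference inhibitor wells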
bovine MsrA act: activators of bovine methionine sulfoxide reductase A | purified bovine MsrA, absorbance read-out | activation, % at 10.6 µM | 360,000 tested, 0.3% active | AID 602163; in the data active = activation above about 7.5%;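 also: 0% = vehicle and 100% = reference activator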
AHR act: human AHR activation. activation, % at 5 µM. AHR-responsive luciferase reporter cells, luminescence. P35869. 320,000 tested, 2.5% active; in the data active = activation above about 47%;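 also: 0% = vehicle wells and 100% = reference agonist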
m5-HT2A agonist: activates the mouse 5-HT2A serotonin receptor. AID 624169. CHO-K1 mHTR2A beta-arrestin complementation, luminescence; percent of 30 µM serotonin response. activation, % at 7.6 µM. 360,000 tested, 0.66% active;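 active = activation above a run cutoff, the mean activation of all tested compounds plus 3 SD, cut at about 14% in these data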;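 also: 0% = plate median of compound wells and 100% = 30 µM serotonin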
Target sequence (P35363 whole entry, looked up): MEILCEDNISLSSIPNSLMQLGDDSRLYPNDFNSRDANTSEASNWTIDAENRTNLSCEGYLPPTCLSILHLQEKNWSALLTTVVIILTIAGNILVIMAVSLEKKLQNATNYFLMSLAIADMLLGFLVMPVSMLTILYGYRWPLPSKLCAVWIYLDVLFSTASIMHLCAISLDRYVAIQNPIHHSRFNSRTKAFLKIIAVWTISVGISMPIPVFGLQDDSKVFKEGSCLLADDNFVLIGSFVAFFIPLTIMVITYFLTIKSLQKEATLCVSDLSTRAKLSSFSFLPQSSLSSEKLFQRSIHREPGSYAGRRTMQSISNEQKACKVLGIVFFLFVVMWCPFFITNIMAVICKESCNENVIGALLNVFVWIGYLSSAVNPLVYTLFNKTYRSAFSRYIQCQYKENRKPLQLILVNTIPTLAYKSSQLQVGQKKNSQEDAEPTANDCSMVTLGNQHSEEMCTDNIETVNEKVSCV
The depositor's hits bear a star; · = no result given. The list is not random: actives were taken first. Their share in the collection is about 4.4%.

SMILES	TbMetRS inhib	AI-2 QS mod	MsrA inh	bovine MsrA act	AHR act	m5-HT2A agonist
Cc1cccc(NC(=O)c2cccc(C(=O)Nc3cccc(C)n3)c2)n1	-1.1	9.1	0.7	-2.7	49.8*	6.4
C/C(=N\NC(=O)c1ccncc1)c1cccc(NC(=O)c2ccc(Cl)s2)c1	0.1	2.1	0.1	-2.2	·	-4.6
CCc1c(-c2ccc(F)cc2F)ncn1CCc1ccccc1OC	·	·	-0.2	·	·	·
Cc1cccc(NC(=O)CCc2ccccc2)c1	0.6	-84.9*	-0.4	-2.6	10.3	-1.9
Cc1cccc(NNC(=S)Nc2ccccc2)c1	-0.4	·	2.9	-5.5	·	3.2
COc1ccccc1CC(=O)NNC(=O)c1ccco1	-0.4	20.5	0.9	-0.7	2.3	-4.5
CCOc1ccccc1NC(=O)Nc1ccc(Cl)cc1	0.2	12.0	0.7	-6.7	52.7*	-0.4
Cc1ccc(CNC(=O)[C@@H](Cc2ccccc2)NC(=O)[C@H]2O[C@@H](n3ccc(N)nc3=O)[C@H](O)[C@@H]2O)o1	·	·	2.1	·	·	·
COc1ccc(C(C)(C)C)cc1NC(=O)c1[nH]c(C)c(C(C)=O)c1C	-0.1	17.4	-1.0	-2.3	27.6	-14.6
O=C(COc1ncnc2ccccc12)Nc1ccc(S(=O)(=O)N2CCOCC2)cc1	-0.5	-92.1*	-0.1	-5.0	-1.8	3.9
C=CCNC(=O)c1ccccc1NC(=O)c1ccccc1SC	-1.4	9.6	0.1	-10.3	76.7*	-1.1
CCCOc1ccc(CSCCNC(=S)Nc2ccccc2)cc1	1.1	11.9	-0.7	0.5	90.1*	-10.4
COC(=O)c1ccccc1NC(=O)c1ccc(COc2cccc3ccccc23)o1	0.1	12.1	1.5	-3.6	16.4	3.3
Cc1ccc(-c2ocnc2C(=O)Nc2nc(C)cs2)cc1	-0.9	1.3	0.1	-2.8	68.2*	0.9
CN(CC(=O)Nc1ccc(Cl)c(C(F)(F)F)c1)C(=O)CCNC(=O)c1ccco1	0.7	9.6	0.3	-1.6	0.0	-8.9
CC1(c2ccc(OC(F)F)cc2)NC(=O)N(CC(=O)Nc2ccc3[nH]c(=O)[nH]c3c2)C1=O (centres undefined)	-0.4	15.6	0.4	-5.0	2.7	-0.7
N#Cc1ccc(-c2nc3ccc(Br)cc3c(=O)n2O)cc1	0.2	-110.6*	0.7	-3.9	10.4	0.3
COC(=O)c1ccc(NC(=O)C2CCCN(S(=O)(=O)c3cnc[nH]3)C2)cc1 (centres undefined)	0.3	-4.0	-1.1	-0.8	0.3	17.4*
COc1cc(NC(=O)c2cccnc2)c(Cl)cc1NC(=O)c1ccccc1	-0.3	13.0	-0.8	-0.6	75.3*	1.0
Cc1ccc(S(=O)(=O)N2CCCc3nc(-c4ccc(F)cc4)ccc32)cc1	·	·	0.3	·	·	·
CCN(CC)CCCN1C(=O)C(O)=C(C(=O)c2cc3cccc(OC)c3o2)C1c1ccncc1 (centres undefined)	-0.3	14.4	4.8*	-3.8	3.0	-3.0
CN(C)Cc1cc(C(F)(F)F)ccc1C(O)(c1ccccc1)c1ccccc1	0.1	·	0.0	-1.4	·	2.0
COCCNC(=O)c1c(N)n(/N=C/c2cccs2)c2nc3ccccc3nc12	-1.3	30.8	-0.2	-13.9	50.0*	5.3
c1ccc(CN2CCN(c3ncnc4nc[nH]c34)CC2)cc1	-0.9	12.1	0.3	-4.1	2.0	23.7*
O=c1[nH]c(=O)n([C@H]2C[C@H](O)[C@@H](CO)O2)cc1C(F)(F)F	-1.1	-108.2*	0.1	-1.4	-0.6	-0.6
SMILES	TbMetRS inhib	AI-2 QS mod	MsrA inh	bovine MsrA act	AHR act	m5-HT2A agonist
CC(=O)c1c(OC(=O)c2ccco2)c2ccccc2n1C	-0.3	27.2	4.6*	-1.6	2.7	-3.6
S=C(NCCCn1ccnc1)Nc1cccc(Cl)c1	0.7	20.4	-1.1	-7.9	49.1*	-0.6
CN(C)C(=O)c1ccccc1Sc1cc(Cl)ccc1Cl	-1.6	16.8	0.1	-4.3	4.5	1.8
O=C(NCc1cccs1)C1CCCN1C(=O)Nc1ccc(F)cc1 (centres undefined)	0.0	10.1	-1.4	-2.9	0.9	-0.9
CCCCCCC(=O)Nc1nc(C)c(-c2csc(Nc3ccccc3OC)n2)s1	-0.1	34.9	2.1	-2.4	69.5*	-3.5
COc1ccc(-c2[nH]c(-c3ccccc3)nc2SCC(=O)NC2CCCC2)cc1	-0.3	14.8	-0.6	-0.9	37.7	-0.1
N#Cc1c(Cl)c(Cl)c2nnc(-c3ccc(Br)cc3)n2c1Cl	·	23.4	3.5	·	55.5*	·
COc1ccc(-c2sc3ccc(N4CCOCC4)cc3c2C#CC(C)(C)O)cc1	-0.2	·	-1.5	-0.6	48.8*	0.9
CCN(CC(=O)Nc1ccc(Br)cc1)CC(=O)Nc1cc(C)on1	-0.4	·	-0.3	-9.8	·	4.9
O=C1CN(c2nc(-c3ccccc3)c3ccccc3n2)c2ccccc2N1	0.0	9.2	1.0	-4.7	61.1*	-0.4
CC(C)CCNC(=O)Nc1ccc2c(c1)N(C)C(=O)CS2	-0.7	6.1	-0.5	-7.6	47.3*	-0.6
CCOc1ccccc1NC(=O)Nc1ccccn1	-0.8	13.3	0.1	-3.4	54.4*	5.1
COc1ccccc1-c1nc(-c2ccc(Br)cc2)no1	0.1	11.6	-0.8	-4.1	64.4*	2.4
COc1ccccc1S(=O)(=O)Cc1ccc(C(=O)NCCN2CCCCCC2)o1	0.2	-2.6	-0.7	0.6	47.0*	-1.9
COc1ccccc1C(=O)N1CCN(C(=O)[C@H](CCc2ccccc2)NC(=O)[C@H]2O[C@@H](n3cnc4c(N)ncnc43)[C@H](O)[C@@H]2O)CC1	·	·	-0.7	·	·	·
Cc1cc2c(nc1C)CCCN2S(=O)(=O)c1ccc(C#N)cc1	·	·	0.0	·	·	·
CCNC(=S)N(CCc1ccc(S(N)(=O)=O)cc1)C1CC(=O)N(c2ccccc2)C1=O (centres undefined)	-1.0	41.9	-0.6	-5.1	7.0	8.9
Nc1nnnn1/N=C/c1ccc(Br)cc1	0.9	10.1	0.0	-3.9	·	3.0
O=C(Nc1ccc(F)cc1)N1CCc2ccccc2C1	0.6	1.7	-2.0	-1.8	69.2*	3.9
CC(c1ccccc1)N(C)CC(=O)NC(=O)NCCC1=CCCCC1 (centres undefined)	0.3	·	0.2	-2.1	-1.6	7.1
Cc1ccc(S(=O)(=O)CCC(=O)OCC(=O)NC2CCS(=O)(=O)C2)cc1 (centres undefined)	-0.3	15.8	-0.3	-8.7	-0.6	13.7
COc1cc(NC(=O)c2ccc(Cl)cc2)c(Cl)cc1NC(=O)c1cccnc1	0.0	14.2	0.8	-3.9	53.3*	-1.3
O=c1c2cc(Br)ccc2nc(-c2cccc(C(F)(F)F)c2)n1O	-0.2	34.7	1.3	-3.8	22.0	-0.5
Cc1ccc(S(=O)(=O)Nc2cc(S(=O)(=O)N3CCOCC3)ccc2NCC2CCCO2)cc1 (centres undefined)	-0.2	·	-0.1	-2.1	-0.2	0.0
Cc1ccc(-c2nnc(NCc3nc4ccccc4[nH]3)c3ccccc23)cc1S(=O)(=O)N1CCOCC1	12.0*	5.3	·	-11.1	13.5	0.7
CCN1CCN(Cc2ccc(NC(=O)c3ccc(C)c(NC(=O)c4c[nH]c5cc(C(F)(F)F)ccc5c4=O)c3)cc2C(F)(F)F)CC1	-1.8	21.8	1.0	-8.3	40.4	1.4
